From ChEMBL document CHEMBL1122813, “Synthesis and antibacterial activity of 2-[(methoxycarbonyl)methylene]cephalosporins” (1984)
Converted amounts (≈) assume the structure as drawn.

Legend:
[1] = test system: Klebsiella pneumoniae; assay: In vitro antibacterial activity against Klebsiella pneumoniae strain 15130; assay type: functional
How it was run: (§1)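 MIC by serial twofold dilution of compound in Mueller-Hinton agar. The agar surface or broth was inoculated with a suitably diluted 18-24-h broth culture, then incubated at 37 °C for 17 h. MIC was read as the lowest concentration inhibiting visible growth.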

[2] = test system: Proteus mirabilis; assay: In vitro antibacterial activity against Proteus mirabilis strain 9900; assay type: functional; how it was run: as §1
[3] = test system: Staphylococcus aureus; assay: In vitro antibacterial activity against Staphylococcus aureus strain 9537 + 50% serum; assay type: functional
How it was run: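 Serial twofold dilution MIC with 50% human serum present. Mueller-Hinton agar or broth was inoculated with a suitably diluted 18-24-h broth culture and incubated at 37 °C for 17 h. The endpoint was the lowest concentration that stopped visible growth.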

[4] = test system: Providencia rettgeri; assay: In vitro antibacterial activity against Providencia rettgeri strain 21203; assay type: functional; how it was run: as §1
[5] = test system: Serratia marcescens; assay: In vitro antibacterial activity against Serratia marcescens strain 20019; assay type: functional; how it was run: as §1
[6] = test system: Escherichia coli; assay: In vitro antibacterial activity against Escherichia coli strain 20341; assay type: functional; how it was run: as §1
[7] = test system: Enterobacter cloacae; assay: In vitro antibacterial activity against Enterobacter cloacae strain 9659; assay type: functional; how it was run: as §1
[8] = test system: Staphylococcus aureus; assay: In vitro antibacterial activity against Staphylococcus aureus strain 9606 (Penicillin resistant); assay type: functional
How it was run: (§2)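 MIC by serial twofold dilution in Mueller-Hinton agar. Agar surface or broth inoculated with a suitably diluted 18-24-h broth culture. Plates and broth tubes incubated at 37 °C for 17 h. MIC taken as the lowest concentration that inhibited visible growth.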

[9] = test system: Morganella morganii; assay: In vitro antibacterial activity against Morganella morganii strain 15153; assay type: functional; how it was run: as §1
[10] = test system: Klebsiella pneumoniae; assay: In vitro antibacterial activity against Klebsiella pneumoniae strain 20468; assay type: functional; how it was run: as §1
[11] = test system: Staphylococcus aureus; assay: In vitro antibacterial activity against Staphylococcus aureus strain 9537; assay type: functional; how it was run: as §2
[12] = test system: Streptococcus pneumoniae; assay: In vitro antibacterial activity against Streptococcus pneumoniae strain 9585; assay type: functional; how it was run: as §1
[13] = test system: Streptococcus pyogenes; assay: In vitro antibacterial activity against Streptococcus pyogenes strain 9604; assay type: functional; how it was run: as §1
[14] = test system: Enterococcus faecalis; assay: In vitro antibacterial activity against Streptococcus faecalis strain 20688; assay type: functional; how it was run: as §1
[15] = test system: Proteus mirabilis; assay: In vitro antibacterial activity against Proteus mirabilis strain 9716; assay type: functional; how it was run: as §1
[16] = test system: Enterobacter cloacae; assay: In vitro antibacterial activity against Enterobacter cloacae strain 9656; assay type: functional; how it was run: as §1
[17] = test system: Escherichia coli; assay: In vitro antibacterial activity against Escherichia coli strain 15119; assay type: functional; how it was run: as §1
[18] = test system: Providencia rettgeri; assay: In vitro antibacterial activity against Providencia rettgeri strain 21203

SMILES | MIC [1] [µg/mL] | MIC [2] [µg/mL] | MIC [3] [µg/mL] | MIC [4] [µg/mL] | MIC [5] [µg/mL] | MIC [6] [µg/mL] | MIC [7] [µg/mL] | MIC [8] [µg/mL] | MIC [9] [µg/mL] | MIC [10] [µg/mL] | MIC [11] [µg/mL] | MIC [12] [µg/mL] | MIC [13] [µg/mL] | MIC [14] [µg/mL] | MIC [15] [µg/mL] | MIC [16] [µg/mL] | MIC [17] [µg/mL] | MIC [18] [µg/mL]
COC(=O)/C=C1\SC2C(NC(=O)Cc3cccs3)C(=O)N2C(C(=O)O)=C1C (stereo unspecified) | 125 (≈ 306 µM) | 16 (≈ 39.2 µM) | 63 | 63 (≈ 154 µM) | > 125 | 125 (≈ 306 µM) | > 125 | 2 (≈ 4.9 µM) | 125 (≈ 306 µM) | > 125 | 0.13 (≈ 0.318 µM) | 0.25 (≈ 0.612 µM) | 2 (≈ 4.9 µM) | 2 (≈ 4.9 µM) | 32 (≈ 78.3 µM) | > 125 | 63 (≈ 154 µM) | 
COC(=O)/C=C1/SC2C(NC(=O)Cc3cccs3)C(=O)N2C(C(=O)O)=C1C (stereo unspecified) | > 125 | 32 (≈ 78.3 µM) | 63 | 4 (≈ 9.79 µM) | 4 (≈ 9.79 µM) | 125 (≈ 306 µM) | > 125 | 1 (≈ 2.45 µM) | 16 (≈ 39.2 µM) | > 125 | 0.06 (≈ 0.147 µM) | 0.5 (≈ 1.22 µM) | 2 (≈ 4.9 µM) | 8 (≈ 19.6 µM) | 4 (≈ 9.79 µM) | > 125 | 125 (≈ 306 µM) | 
COC(=O)/C=C1\SC2C(NC(=O)C(N)c3ccccc3)C(=O)N2C(C(=O)O)=C1C.O=C(O)C(F)(F)F (stereo unspecified) | > 125 | > 125 | 32 | > 125 | > 125 | > 125 | > 125 | > 125 | > 125 | > 125 | 1 | 0.13 | 0.025 | 63 | > 125 | > 125 | > 125 | 
COC(=O)/C=C1\SC2C(NC(=O)Cc3cccs3)C(=O)N2C(C(=O)O)=C1COC(C)=O (stereo unspecified) | > 125 | 125 (≈ 268 µM) | 63 | > 125 | > 125 | > 125 | > 125 | 2 (≈ 4.29 µM) | > 125 | 63 (≈ 135 µM) | 2 (≈ 4.29 µM) | 0.13 (≈ 0.279 µM) | 0.5 (≈ 1.07 µM) | 4 (≈ 8.57 µM) | 125 (≈ 268 µM) | > 125 | 125 (≈ 268 µM) | 
CC(=O)OCC1=C(C(=O)O)N2C(=O)[C@@H](NC(=O)Cc3cccs3)[C@H]2SC1 [CEPHALOTHIN] | 16 (≈ 40.4 µM) | 1 (≈ 2.52 µM) | 2 |  | > 125 | 32 (≈ 80.7 µM) | > 125 | 0.5 (≈ 1.26 µM) | > 125 | > 125 | 0.06 (≈ 0.151 µM) | 0.03 (≈ 0.0757 µM) | 0.06 (≈ 0.151 µM) | 32 (≈ 80.7 µM) | 8 (≈ 20.2 µM) | > 125 | 16 (≈ 40.4 µM) | 63 (≈ 159 µM)
CO/N=C(/C(=O)NC1C(=O)N2C(C(=O)O)=C(C)/C(=C/C(=O)OC)SC12)c1ccco1 (stereo unspecified) | 16 (≈ 36.7 µM) | 4 (≈ 9.19 µM) | 63 | 32 (≈ 73.5 µM) | > 125 | 63 (≈ 145 µM) | > 125 | 4 (≈ 9.19 µM) | 63 (≈ 145 µM) | > 125 | 2 (≈ 4.59 µM) | 0.25 (≈ 0.574 µM) | 0.25 (≈ 0.574 µM) | 32 (≈ 73.5 µM) | 4 (≈ 9.19 µM) | 63 (≈ 145 µM) | 16 (≈ 36.7 µM) | 
CO/N=C(/C(=O)NC1C(=O)N2C(C(=O)O)=C(C)/C(=C/C(=O)OC)SC12)c1csc(N)n1.O=C(O)C(F)(F)F (stereo unspecified) | 16 | 2 | 125 | 32 | > 125 | 2 | > 125 | 4 | > 125 | 32 | 2 | 0.016 | 0.016 | 63 | 16 | > 125 | 2 | 
COC(=O)/C=C1\SC2C(NC(=O)C(O)c3ccccc3)C(=O)N2C(C(=O)O)=C1C (stereo unspecified) | > 125 | 63 (≈ 151 µM) | 32 | > 125 | > 125 | > 125 | > 125 | > 125 | > 125 | > 125 | 0.5 (≈ 1.19 µM) | 0.25 (≈ 0.597 µM) | 0.25 (≈ 0.597 µM) | 16 (≈ 38.2 µM) | > 125 | > 125 | > 125 | 
